In general, AUC(0-inf) refers to total exposure, with the tail of the curve extrapolated. The AUC(0-t) is the area under the concentration-time curve up to a stated or last time point. High values mean more exposure, low ones less exposure. The term Cmax denotes the maximum level reached in the sampled fluid or tissue. What is called half-life is the time needed for the level to fall by half in the phase considered.

The text below walks through data of publication PMC4608253 (Journal of chromatography. B, Analytical technologies in …, 2015).

The structures appear in SMILES notation. Where two headings read alike, the source gives them in different places.

One data set is described as follows: in vivo. The class given is in vivo, A/J mice. The note with it: for concentration in the PK study: oral XCHT 500 mg/kg; for detected in the blood: mice, oral XCHT extract 0.5 g/kg.
Data set [1] is classed as physicochemical, mice. The conditions noted are these: for Accuracy (RE, %) 25°C for 6 h / Accuracy (RE, %) Frozen for 30 days: stability in mice plasma/blood QC sample; for Accuracy (RE, %) Frozen for 30 days: −80°C; for Accuracy (RE, %) 4°C for 24 h: stability, extracted QC sample in auto-sampler. In short, it runs like this:
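Blank mouse blood spiked with analytes and vitamin C, then extracted with methanol containing daidzein internal standard (0.5 μM) by 1 min vortex. Spun at 20,000 × g for 15 min and dried under air. Three replicates per QC level were held unextracted at 25°C for 6 h, at −80°C for 30 days, or extracted in the 4°C autosampler for 24 h. Analysed by UPLC-MS/MS (C18, formic acid/acetonitrile, positive MRM); accuracy as RE.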

Setting [2] is: male, A/J, mouse, whole blood, po, 500 mg/kg.
The mark [3] stands for this setting: male A/J mouse, oral XCHT extract 500 mg/kg, blood, mean±SD, n=6.

As to `CC(C)=CCC[C@](C)(O[C@@H]1O[C@H](CO)[C@@H](O)[C@H](O)[C@H]1O)[C@H]1CC[C@]2(C)[C@@H]1[C@H](O)C[C@@H]1[C@@]3(C)CC[C@H](O)C(C)(C)[C@@H]3[C@@H](O[C@@H]3O[C@H](CO)[C@@H](O)[C@H](O)[C@H]3O)C[C@]12C` [Rg1, ginsenoside Rg1], the “concentration in the PK study” value in the data set “in vivo” (A/J mice, blood, time 15 min) was determined as 0.80±0.50; in “in vivo” (A/J mice, blood, time 480 min), 1.16±0.29. Besides, the “Accuracy (RE, %) 25°C for 6 h” value in data set [1] (spiked concentration 0.488) turned out to be 14.8%; in data set [1] (spiked concentration 62.5) it was 7.4%; in data set [1] (spiked concentration 500), 8.5%. In addition, the figures for the “Accuracy (RE, %) Frozen for 30 days” value in data set [1] (spiked concentration 0.488), in data set [1] (spiked concentration 62.5) and in data set [1] (spiked concentration 500) were 7.2%, 9.2% and 12.5%, respectively. Moreover, the “Accuracy (RE, %) 4°C for 24 h” value was 4.7% in data set [1] (spiked concentration 0.488), 10.1% in data set [1] (spiked concentration 62.5) and 12.12% in data set [1] (spiked concentration 500).
As to `CC(C)=CCC[C@](C)(O)[C@H]1CC[C@]2(C)[C@@H]1[C@H](O)C[C@@H]1[C@@]3(C)CC[C@H](O[C@@H]4O[C@H](CO)[C@@H](O)[C@H](O)[C@H]4O[C@@H]4O[C@H](CO)[C@@H](O)[C@H](O)[C@H]4O)C(C)(C)[C@@H]3CC[C@]12C` [Rg3, ginsenoside Rg3], the “concentration in the PK study” value is 1.33±0.48 in “in vivo” (A/J mice, blood, time 5 min); 3.74±3.73 in the data set “in vivo” (A/J mice, blood, time 30 min); 1.61±0.53 in the data set “in vivo” (A/J mice, blood, time 360 min). For the same compound, the results for the “Accuracy (RE, %) 25°C for 6 h” value in data set [1] (spiked concentration 0.488), in data set [1] (spiked concentration 6.25) and in data set [1] (spiked concentration 500) were 9.2%, 9.2% and −4.3%, respectively. Besides, the “Accuracy (RE, %) Frozen for 30 days” value in data set [1] (spiked concentration 0.488) was 8.0%; in data set [1] (spiked concentration 6.25), 8.0%; in data set [1] (spiked concentration 500), 0.4%. The figures for the “Accuracy (RE, %) 4°C for 24 h” value in data set [1] (spiked concentration 0.488), in data set [1] (spiked concentration 6.25) and in data set [1] (spiked concentration 500) were 1.57%, 8.64% and 0.4%, respectively.
For `CC(C)=CCC[C@](C)(O[C@@H]1O[C@H](CO)[C@@H](O)[C@H](O)[C@H]1O)[C@H]1CC[C@]2(C)[C@@H]1[C@H](O)C[C@@H]1[C@@]3(C)CC[C@H](O)C(C)(C)[C@@H]3[C@@H](O[C@@H]3O[C@H](CO)[C@@H](O)[C@H](O)[C@H]3O[C@@H]3O[C@@H](C)[C@H](O)[C@@H](O)[C@H]3O)C[C@]12C` [Re, ginsenoside Re], in the data set “in vivo” (setting [2]), the area under the curve AUC(0-inf) came out at 0.045 ± 0.0289 µM·h, the AUC(0-t) amounted to 0.0423 ± 0.0265 µM·h, the highest level (Cmax) was 50.2 ± 40.1 nM and the Tmax was 15 min. This compound also had a half-life in “in vivo” (setting [2]) of 163 ± 129 min. Moreover, in “in vivo”, the “detected in the blood” value is recorded as “detected”. In addition, in data set [1] (spiked concentration 3.9), the “Accuracy (RE, %) 25°C for 6 h” value is recorded as 10.1%; the “Accuracy (RE, %) Frozen for 30 days” value came to 10.4%; the “Accuracy (RE, %) 4°C for 24 h” value was −5.4%. In addition, in data set [1] (spiked concentration 62.5), the “Accuracy (RE, %) 25°C for 6 h” value came out at 8.8%; the “Accuracy (RE, %) Frozen for 30 days” value worked out at 9.7%; the “Accuracy (RE, %) 4°C for 24 h” value came out at 13.76%. In data set [1] (spiked concentration 500), the “Accuracy (RE, %) 25°C for 6 h” value is reported as −0.3%; the “Accuracy (RE, %) Frozen for 30 days” value is listed as 8.9%; the “Accuracy (RE, %) 4°C for 24 h” value is 9.7%.
With `COc1c(O[C@@H]2O[C@H](C(=O)O)[C@@H](O)[C@H](O)[C@H]2O)cc(O)c2c(=O)cc(-c3ccccc3)oc12` [Wogonoside, wogonoside], in the data set “in vivo” (setting [3]), the “AUC0-∞” value turned out to be 1555.74 ± 120.91 nmol·h/L, the AUC(0-t) was determined as 1.44654 ± 0.33091 µM·h, the Cmax came out at 174 ± 42.1 nM and the t1/2 was 4.77 ± 1.24 h. Besides, in “in vivo” (male A/J mouse, oral XCHT extract 500 mg/kg, blood, median (min~max), n=6), the Tmax is given as 1.625 (0.083~3) h. Also, the Tmax in “in vivo” (mean±SD, A/J mice, oral XCHT 0.5 g/kg) is 94.8 ± 97.8 min. Also, the “detected in the blood” value in “in vivo” is “detected”. Further, in data set [1] (spiked concentration 0.488), the “Accuracy (RE, %) 25°C for 6 h” value is 14.1%; the “Accuracy (RE, %) Frozen for 30 days” value is listed as −10.9%; the “Accuracy (RE, %) 4°C for 24 h” value amounted to 2.3%. In data set [1] (spiked concentration 62.5), the “Accuracy (RE, %) 25°C for 6 h” value was found to be 8.5%; the “Accuracy (RE, %) Frozen for 30 days” value amounted to 10.1%; the “Accuracy (RE, %) 4°C for 24 h” value is 15.1%. Further, in data set [1] (spiked concentration 500), the “Accuracy (RE, %) 25°C for 6 h” value is on record as 1.4%; the “Accuracy (RE, %) Frozen for 30 days” value was 11.2%; the “Accuracy (RE, %) 4°C for 24 h” value was 12.6%.
For `COc1cc(CCC(C)=O)ccc1O` [zingerone], in data set [1] (spiked concentration 3.9), the “Accuracy (RE, %) 25°C for 6 h” value came out at 7.5%; the “Accuracy (RE, %) Frozen for 30 days” value is on record as −5.9%; the “Accuracy (RE, %) 4°C for 24 h” value is 4.6%. For the same compound, in data set [1] (spiked concentration 62.5), the “Accuracy (RE, %) 25°C for 6 h” value was −8.6%; the “Accuracy (RE, %) Frozen for 30 days” value is −0.9%; the “Accuracy (RE, %) 4°C for 24 h” value is −1%. Besides, in data set [1] (spiked concentration 500), the “Accuracy (RE, %) 25°C for 6 h” value is on record as −14.6%; the “Accuracy (RE, %) Frozen for 30 days” value was 12.7%; the “Accuracy (RE, %) 4°C for 24 h” value worked out at 11.4%.
Regarding `C[C@H]1O[C@@H](O[C@H]2CC[C@@]3(C)[C@@H](CC[C@]4(C)[C@@H]3C=C[C@]35OC[C@@]6(CCC(C)(C)C[C@H]63)[C@@H](O)C[C@]54C)[C@]2(C)CO)[C@H](O)[C@@H](O[C@@H]2O[C@H](CO)[C@@H](O)[C@H](O)[C@H]2O)[C@H]1O` [SSa, saikosaponin a], the “concentration in the PK study” value in “in vivo” (A/J mice, blood, time 5 min) came to 0.69±0.26; in the data set “in vivo” (A/J mice, blood, time 15 min), 1.17±0.88; in “in vivo” (A/J mice, blood, time 30 min), 1.02±0.75; in “in vivo” (A/J mice, blood, time 60 min), 1.15±0.77; in “in vivo” (A/J mice, blood, time 120 min), 0.85±0.51. Also, the “Accuracy (RE, %) 25°C for 6 h” value in data set [1] (spiked concentration 0.39) is given as 0.7%; in data set [1] (spiked concentration 6.25), −1.5%; in data set [1] (spiked concentration 50), 7.4%. The figures for the “Accuracy (RE, %) Frozen for 30 days” value in data set [1] (spiked concentration 0.39), in data set [1] (spiked concentration 6.25) and in data set [1] (spiked concentration 50) were −6.7%, 10.8% and 12.1%, respectively. Further, the “Accuracy (RE, %) 4°C for 24 h” value in data set [1] (spiked concentration 0.39) is on record as −7.4%; in data set [1] (spiked concentration 6.25), 12%; in data set [1] (spiked concentration 50), 10.6%.
With `O=c1c(O)c(-c2ccc(O)c(O)c2)oc2cc(O)cc(O)c12` [quercetin, quecertin], the “Accuracy (RE, %) 25°C for 6 h” value in data set [1] (spiked concentration 3.9) is −4.8%; in data set [1] (spiked concentration 62.5) it was −12.9%; in data set [1] (spiked concentration 500), 10.1%. Besides, the “Accuracy (RE, %) Frozen for 30 days” value is given as −2.6% in data set [1] (spiked concentration 3.9), 4.8% in data set [1] (spiked concentration 62.5) and 14.7% in data set [1] (spiked concentration 500). The “Accuracy (RE, %) 4°C for 24 h” value in data set [1] (spiked concentration 3.9) is −1.3%; in data set [1] (spiked concentration 62.5), 5.12%; in data set [1] (spiked concentration 500) it was 14.72%.
In the case of `CCCCC[C@H](O)CC(=O)CCc1ccc(O)c(OC)c1` [(6)-Gingerol, 6-gingernol], in data set [1] (spiked concentration 3.9), the “Accuracy (RE, %) 25°C for 6 h” value was 2.8%; the “Accuracy (RE, %) Frozen for 30 days” value was found to be 4.4%; the “Accuracy (RE, %) 4°C for 24 h” value came to 2.6%. In addition, in data set [1] (spiked concentration 62.5), the “Accuracy (RE, %) 25°C for 6 h” value is −2.3%; the “Accuracy (RE, %) Frozen for 30 days” value is −12.1%; the “Accuracy (RE, %) 4°C for 24 h” value is reported as −8.4%. Moreover, in data set [1] (spiked concentration 500), the “Accuracy (RE, %) 25°C for 6 h” value is listed as −1.0%; the “Accuracy (RE, %) Frozen for 30 days” value was found to be 1.2%; the “Accuracy (RE, %) 4°C for 24 h” value amounted to 2%.
Take `C[C@@H]1O[C@@H](OC[C@H]2O[C@@H](Oc3c(-c4ccc(O)c(O)c4)oc4cc(O)cc(O)c4c3=O)[C@H](O)[C@@H](O)[C@@H]2O)[C@H](O)[C@H](O)[C@H]1O` [rutin]: in data set [1] (spiked concentration 0.049), the “Accuracy (RE, %) 25°C for 6 h” value was determined as 13.2%; the “Accuracy (RE, %) Frozen for 30 days” value came to 8.3%; the “Accuracy (RE, %) 4°C for 24 h” value was determined as 9.3%. In data set [1] (spiked concentration 6.25), the “Accuracy (RE, %) 25°C for 6 h” value was 3.1%; the “Accuracy (RE, %) Frozen for 30 days” value is 8.5%; the “Accuracy (RE, %) 4°C for 24 h” value was found to be 12.7%. Further, in data set [1] (spiked concentration 50), the “Accuracy (RE, %) 25°C for 6 h” value turned out to be 6.3%; the “Accuracy (RE, %) Frozen for 30 days” value came to 7.9%; the “Accuracy (RE, %) 4°C for 24 h” value came out at 12.1%.
Regarding `COc1ccc(-c2coc3cc(O)ccc3c2=O)cc1` [Formononetin, formononetin], the “Accuracy (RE, %) 25°C for 6 h” value in data set [1] (spiked concentration 3.9) was 8.0%; in data set [1] (spiked concentration 62.5) it was 11.8%; in data set [1] (spiked concentration 500), −10.9%. For the same compound, the results for the “Accuracy (RE, %) Frozen for 30 days” value in data set [1] (spiked concentration 3.9), in data set [1] (spiked concentration 62.5) and in data set [1] (spiked concentration 500) were 13.5%, 13% and 4.9%, respectively. For the same compound, the entries for the “Accuracy (RE, %) 4°C for 24 h” value in data set [1] (spiked concentration 3.9), in data set [1] (spiked concentration 62.5) and in data set [1] (spiked concentration 500) were −8.9%, 13.6% and 5%, respectively.
